We go through twelve compounds from ChEMBL document CHEMBL1124970, “New leupeptin analogues: synthesis and inhibition data” (J Med Chem, 1990).

Where a SMILES comes first, the peptide text is derived from it. [ ]: non-standard residue; d: D form. The star is where a group is joined. Orn = NCCC[C@H](N)C(=O)O; Cbz = O=C(OCc1ccccc1)* A value given as a limit tells only on which side of the number the result lay.

One assay has as its target Kallikrein-1 (Homo sapiens, UniProt P06870). The assay is described as follows: Inhibition of Kallikrein proteolytic enzyme. The procedure, abridged: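 Human urinary kallikrein (0.3 units/mL stock) at 37 °C in 0.46 M Tris pH 8.0 containing 0.0115 M NaCl, inhibitor in 1% DMSO/water. Benzoylarginine ethyl ester (0.5 mM stock) substrate, 2 min incubation, absorbance change at 253 nm over 10 min. Quadruplicate measurements at ≥5 inhibitor concentrations; IC50 read from % inhibition vs log inhibitor concentration.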

Assay [1] addresses T1, Serine protease 1 (Homo sapiens, UniProt P07477). The assay is described as follows: Evaluated for the inhibition of trypsin. The procedure, abridged:
(§1)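 Trypsin (0.01 g/L stock in 0.001 N HCl) in 0.046 M Tris with 0.0115 M CaCl2, pH 8.1, inhibitor in 1% DMSO/water, 37 °C. Tosyl-L-arginine methyl ester (0.01 M stock) added, 2 min incubation, A247 change read over 10 min. Each inhibitor level run four times, five or more levels; IC50 from % inhibition plotted against log concentration.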

The target of assay [2] is T2, Plasminogen (Rattus norvegicus, UniProt Q01177). The assay is described as follows: Inhibition of plasmin. In a few lines:
(§2)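 Plasmin (0.25 casein units/mL stock, in 50% glycerol/2 mM HCl with 5 g/L carbowax) in 0.5 M Tris pH 8.0 with 0.12 M NaCl, inhibitor added in 1% DMSO/water, 37 °C. D-Val-Leu-Lys p-nitroanilide (3.35 mM stock) added, 1 min incubation, then A405 change followed over 10 min. Four runs at ≥5 inhibitor concentrations; % inhibition vs log[I] gives IC50.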

In assay [3] the target is T1, Serine protease 1. In words: Evaluated for the inhibition of trypsin.(no inhibition at 400 uM). In a few lines: as §1
The target of assay [4] is T2, Plasminogen. In words: Evaluated for the inhibition of plasmin.( no inhibition at 400 uM). In a few lines:
as §2

Assay [5] concerns the target T2, Plasminogen. In words: Evaluated for the inhibition of plasmin.(no inhibition at 400 uM). In a few lines:
as §2

Sequence of Kallikrein-1 (P06870 whole entry): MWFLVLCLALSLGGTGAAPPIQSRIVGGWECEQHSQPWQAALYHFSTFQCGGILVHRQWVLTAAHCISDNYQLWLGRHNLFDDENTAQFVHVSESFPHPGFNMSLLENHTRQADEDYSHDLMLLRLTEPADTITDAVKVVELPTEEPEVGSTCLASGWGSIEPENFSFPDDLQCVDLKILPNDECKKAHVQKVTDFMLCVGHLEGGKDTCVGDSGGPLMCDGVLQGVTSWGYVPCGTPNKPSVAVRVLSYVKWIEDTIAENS
T2 sequence (Q01177 97-581 limits assumed): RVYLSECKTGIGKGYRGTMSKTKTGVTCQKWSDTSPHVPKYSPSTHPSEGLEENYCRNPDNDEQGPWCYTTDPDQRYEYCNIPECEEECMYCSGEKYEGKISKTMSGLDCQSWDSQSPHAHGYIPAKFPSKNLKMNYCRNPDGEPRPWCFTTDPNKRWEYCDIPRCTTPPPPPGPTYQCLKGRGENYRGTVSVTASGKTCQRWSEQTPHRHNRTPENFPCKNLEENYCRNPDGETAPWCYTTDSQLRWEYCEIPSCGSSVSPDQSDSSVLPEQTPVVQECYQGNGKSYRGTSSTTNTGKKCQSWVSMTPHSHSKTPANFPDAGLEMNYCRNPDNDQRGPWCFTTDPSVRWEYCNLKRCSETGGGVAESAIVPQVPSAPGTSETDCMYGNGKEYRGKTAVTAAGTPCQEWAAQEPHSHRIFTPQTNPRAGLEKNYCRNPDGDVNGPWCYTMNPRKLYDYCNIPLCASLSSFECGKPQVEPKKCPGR
T2 sequence (Q01177 582-812 limits assumed): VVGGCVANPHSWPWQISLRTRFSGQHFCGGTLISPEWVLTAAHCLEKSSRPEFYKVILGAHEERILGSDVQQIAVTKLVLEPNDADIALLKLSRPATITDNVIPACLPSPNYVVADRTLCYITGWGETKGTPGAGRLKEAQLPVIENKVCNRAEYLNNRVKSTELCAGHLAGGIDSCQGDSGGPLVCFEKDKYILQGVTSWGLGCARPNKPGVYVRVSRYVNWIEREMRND
T1 sequence (P07477 whole entry): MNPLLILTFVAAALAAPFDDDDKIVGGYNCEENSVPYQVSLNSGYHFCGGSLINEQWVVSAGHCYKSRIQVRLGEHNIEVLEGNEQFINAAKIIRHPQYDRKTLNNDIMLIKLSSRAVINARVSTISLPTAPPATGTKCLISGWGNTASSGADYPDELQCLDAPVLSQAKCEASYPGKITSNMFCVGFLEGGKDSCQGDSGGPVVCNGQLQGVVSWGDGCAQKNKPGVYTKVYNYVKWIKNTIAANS

The term IC50 denotes the midpoint of a concentration-inhibition curve. Read a low IC50 as greater potency. Take `CC(C)C[C@H](NC(=O)OCc1ccccc1)C(=O)N[C@@H](CC(C)C)C(=O)N[C@H](C=O)CCCN=C(N)N`: the 50% inhibitory concentration (IC50) is 36 µM against Kallikrein-1, 164 µM at Serine protease 1 [1] and 128 µM on Plasminogen [2].
Turning to `CC(C)C[C@H](NC(=O)[C@H](Cc1ccccc1)NC(=O)OCc1ccccc1)C(=O)N[C@H](C=O)CCCN=C(N)N` (Cbz-Phe-Leu-Arg-aldehyde), the IC50 at Kallikrein-1 is 25.7 µM; against Serine protease 1 [1], 45.9 µM; at Plasminogen [2], 10.2 µM.
The matching figures for `CC(C)C[C@H](NC(=O)OCc1ccccc1)C(=O)N[C@@H](CC(C)C)C(=O)N[C@H](C=O)CCCCN` (Cbz-Leu-Leu-Lys-aldehyde): 19 µM, 196 µM and 184 µM.
In the case of `CC(C)C[C@H](NC(=O)OCc1ccccc1)C(=O)N[C@@H](Cc1ccccc1)C(=O)N[C@H](C=O)CCCN` (Cbz-Leu-Phe-[Orn]-aldehyde), the IC50 at Kallikrein-1 is 82.4 µM; at Serine protease 1 [3] it was > 400 µM; against Plasminogen [4], > 400 µM.
Regarding `CC(C)C[C@H](NC(=O)[C@H](Cc1ccccc1)NC(=O)OCc1ccccc1)C(=O)N[C@H](C=O)CCCN` (Cbz-Phe-Leu-[Orn]-aldehyde), the IC50 at Kallikrein-1 was 112 µM; against Serine protease 1 [3], > 400 µM; at Plasminogen [2], 242 µM.
For the compound `CC(C)C[C@H](NC(=O)OCc1ccccc1)C(=O)N[C@@H](Cc1ccccc1)C(=O)N[C@H](C=O)CCCCN` (Cbz-Leu-Phe-Lys-aldehyde), the IC50 against Kallikrein-1 is 20.3 µM; against Serine protease 1 [3], > 400 µM; against Plasminogen [2] it was 47 µM.
`CC(C)C[C@H](NC(=O)OCc1ccccc1)C(=O)N[C@H](C(=O)N[C@H](C=O)CCCN)C(C)C` (Cbz-Leu-Val-[Orn]-aldehyde): the IC50 is 53.8 µM at Kallikrein-1, > 400 µM on Serine protease 1 [3] and 432 µM against Plasminogen [2].
As for `CC(C)C[C@H](NC(=O)OCc1ccccc1)C(=O)N[C@H](C(=O)N[C@H](C=O)CCCN=C(N)N)C(C)C` (Cbz-Leu-Val-Arg-aldehyde), the IC50 against Kallikrein-1 worked out at 11.2 µM; on Serine protease 1 [1] it was 81.4 µM; against Plasminogen [2], 10.2 µM.
`CC(C)C[C@H](NC(=O)[C@H](Cc1ccccc1)NC(=O)OCc1ccccc1)C(=O)N[C@H](C=O)CCCCN` (Cbz-Phe-Leu-Lys-aldehyde): the values for the IC50 at Kallikrein-1, against Serine protease 1 [3] and at Plasminogen [2] were 25.6 µM, > 400 µM and 8.9 µM, respectively.
On to `CC(C)C[C@H](NC(=O)OCc1ccccc1)C(=O)N[C@@H](Cc1ccccc1)C(=O)N[C@H](C=O)CCCN=C(N)N` (Cbz-Leu-Phe-Arg-aldehyde), for which the IC50 turned out to be 33.3 µM against Kallikrein-1, 107 µM on Serine protease 1 [1] and 79.9 µM against Plasminogen [2].
Turning to `CC(C)C[C@H](NC(=O)OCc1ccccc1)C(=O)N[C@H](C(=O)N[C@H](C=O)CCCCN)C(C)C` (Cbz-Leu-Val-Lys-aldehyde), the IC50 was 14.8 µM against Kallikrein-1, > 400 µM on Serine protease 1 [3] and 18.5 µM on Plasminogen [2].
With `CC(C)C[C@H](NC(=O)OCc1ccccc1)C(=O)N[C@@H](CC(C)C)C(=O)N[C@H](C=O)CCCN` (Cbz-Leu-Leu-[Orn]-aldehyde), the IC50 at Kallikrein-1 was 29.3 µM; at Serine protease 1 [3], > 400 µM; at Plasminogen [5], > 400 µM.
